The test system of one assay is MCF7. As to the kind of experiment: Cytotoxicity against human MCF7 cells assessed as growth inhibition at 10^-5 M after 72 hrs by MTT assay relative to control. It is filed as functional. The following applies: MCF7, 72 h, read-out: GI. (In general: Tetrazolium assays rely on reduction of a dye to a coloured formazan, in cell work by metabolically active cells.)
The test system of assay [1] is MDA-MB-231. As to the kind of experiment: Cytotoxicity against human MDA-MB-231 cells assessed as growth inhibition at 10^-5 M after 72 hrs by MTT assay relative to control. It counts as functional. The following applies: MDA-MB-231, 72 h, read-out: GI.
Assay [2] has as its system A549. The assay can be described thus: Cytotoxicity against human A549 cells assessed as growth inhibition at 10^-5 M after 72 hrs by MTT assay relative to control. It counts as functional. The following applies: A549, 72 h, read-out: GI.
Assay [3] is described as follows: Cytotoxicity against human HCT116 cells assessed as growth inhibition at 10^-5 M after 72 hrs by MTT assay relative to control. It counts as functional. The following applies: HCT-116, 72 h, read-out: GI.
The next assay has as its system HeLa. As to the kind of experiment: Cytotoxicity against human HeLa cells assessed as growth inhibition at 10^-5 M after 72 hrs by MTT assay relative to control. It is filed as functional. The following applies: read-out: GI.
Assay [4] has as its system A549. The assay can be described thus: Cytotoxicity against human A549 cells assessed as growth inhibition after 72 hrs by MTT assay. It is filed as functional, cell-based. The following applies: A549, 72 h. The gist of the method:
(§1)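 MTT viability assay. Cells were seeded at 5000 per well, incubated overnight, then exposed to compound at a range of concentrations for 72 h. MTT was added from a 5 mg/mL stock for 4 h, and absorbance was read at 570 nm. IC50 (50% viability inhibition) was calculated by the logit method. Each concentration was run at least three times.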

Assay [5] has as its system MDA-MB-231. As to the kind of experiment: Cytotoxicity against human MDA-MB-231 cells assessed as growth inhibition after 72 hrs by MTT assay. It counts as functional, cell-based. The following applies: MDA-MB-231, 72 h. In outline: as §1
Assay [6] is described as follows: Cytotoxicity against human HCT116 cells assessed as growth inhibition after 72 hrs by MTT assay. It is filed as functional, cell-based. The following applies: HCT-116, 72 h. The gist of the method:
as §1

`COc1cc2ccc(=O)oc2cc1OC(=O)/C=C/c1ccc(C#N)cc1`: the inhibition of growth at 10 µM turned out to be 10.5% in the assay with MCF7; 14.3% in the assay with MDA-MB-231 [1]; 17.9% with A549 [2]; 13.6% in assay [3]; 13.2% in the assay with HeLa.
On to `COc1cc2cc(NC(=O)/C=C/c3ccc(F)cc3)c(=O)oc2cc1O`, for which the inhibition of growth at 10 µM in the assay with MCF7 came out at 58.4%; with MDA-MB-231 [1], 69.2%; in the assay on A549 [2] it was 85.6%; in assay [3], 54.2%; with HeLa, 67.1%. Further, the figures for the IC50 (in the assay with A549 [4]; in the assay with MDA-MB-231 [5]; in assay [6]) were 0.612 µM, 2.35 µM and 5.54 µM, respectively.
As for `COc1cc2ccc(=O)oc2cc1OC(=O)/C=C/c1ccc(F)cc1`, the inhibition of growth at 10 µM in the assay with MCF7 worked out at 1.77%; with MDA-MB-231 [1], 19.3%; with A549 [2], 21.4%; in assay [3], 18%; in the assay with HeLa, 3.89%.
For `COc1cc2ccc(=O)oc2cc1OC(=O)/C=C/c1ccc(Cl)cc1`, the inhibition of growth at 10 µM with MCF7 was found to be 22.8%; with MDA-MB-231 [1], 20.3%; in the assay on A549 [2], 2.73%; in assay [3], 21.1%; in the assay with HeLa, 22.4%.
The matching figures for `COc1cc2cc(NC(=O)/C=C/c3cc(OC)c(OC)c(OC)c3)c(=O)oc2cc1O`: 18.3%, 12.9%, 4.87%, 7.11% and 9.45%.
`COc1cc2cc(NC(=O)/C=C/c3ccc(C#N)cc3)c(=O)oc2cc1O`: the inhibition of growth at 10 µM in the assay with MCF7 worked out at 27.3%; with MDA-MB-231 [1], 13.1%; with A549 [2] it was 36.9%; in assay [3], 14.1%; with HeLa, 27.1%.
`COc1cc2ccc(=O)oc2cc1OC(=O)/C=C/c1ccccc1`: the inhibition of growth at 10 µM with MCF7 came to 3.65%; in the assay on MDA-MB-231 [1], 10.1%; in the assay on A549 [2], 19.4%; in assay [3], 12.2%; with HeLa it was 19.4%.
On to `COc1cc(/C=C/C(=O)Oc2cc3oc(=O)ccc3cc2OC)ccc1OCc1ccccc1`, for which the inhibition of growth at 10 µM in the assay with MCF7 was 9.91%; in the assay on MDA-MB-231 [1], 1.39%; in the assay with A549 [2] it was 10.4%; in assay [3], 4.36%; in the assay on HeLa, 2.36%.
Regarding `COc1cc2cc(NC(=O)/C=C/c3ccccc3)c(=O)oc2cc1O`, the inhibition of growth at 10 µM in the assay on MCF7 was 6.06%; in the assay with MDA-MB-231 [1], 44.5%; in the assay on A549 [2], 65.7%; in assay [3], 60.3%; with HeLa, 58.3%. Also, the figures for the 50% inhibitory concentration (IC50) (with A549 [4]; in the assay with MDA-MB-231 [5]; in assay [6]) were 2.18 µM, 0.369 µM and 1.15 µM, respectively.
`COc1cc2ccc(=O)oc2cc1OC(=O)/C=C/c1cc(OC)c(OC)c(OC)c1`: the inhibition of growth at 10 µM amounted to 18% in the assay with MCF7; 11.8% with MDA-MB-231 [1]; 20.6% in the assay with A549 [2]; 18.9% in assay [3]; 0.93% in the assay with HeLa.
The matching figures for `COc1cc(CCC(=O)Oc2cc3oc(=O)ccc3cc2OC)ccc1O`: 8.55%, 9.73%, 6.16%, 16.1% and 15.4%.
Regarding `COc1ccc(/C=C/C(=O)Oc2cc3oc(=O)ccc3cc2OC)cc1`, the inhibition of growth at 10 µM in the assay on MCF7 was 13.7%; with MDA-MB-231 [1], 20.8%; in the assay with A549 [2] it was 0.53%; in assay [3], 31.6%; with HeLa, 19.5%.
On to `COc1ccc(/C=C/C(=O)Nc2cc3cc(OC)c(O)cc3oc2=O)cc1`, for which the inhibition of growth at 10 µM in the assay with MCF7 worked out at 44.8%; in the assay on MDA-MB-231 [1] it was 61.4%; with A549 [2], 88.6%; in assay [3], 75.7%; in the assay on HeLa, 60.9%. The IC50 amounted to 0.649 µM with A549 [4], 0.578 µM in the assay on MDA-MB-231 [5] and 0.505 µM in assay [6].
Regarding `COc1cc2ccc(=O)oc2cc1O` [SCOPOLETIN], the inhibition of growth at 10 µM with MCF7 is 2.63%; in the assay with MDA-MB-231 [1], 8.47%; in the assay on A549 [2] it was 4.23%; in assay [3], 1.36%; in the assay with HeLa it was 0.98%. Further, the 50% inhibitory concentration (IC50) (in the assay with A549 [4]; in the assay with MDA-MB-231 [5]; in assay [6]) was over 30 µM in each case.
For `COc1cc2cc(NC(=O)/C=C/c3ccc(C(F)(F)F)cc3)c(=O)oc2cc1O`, the inhibition of growth at 10 µM with MCF7 came out at 12.6%; in the assay on MDA-MB-231 [1], 24.6%; with A549 [2], 26.4%; in assay [3], 17%; in the assay with HeLa, 19%.

Usually IC50 stands for the concentration at which inhibition is half-maximal.

For the origin of these results see ChEMBL document CHEMBL3407428, “Synthesis, in vitro and in vivo antitumor activity of scopoletin-cinnamic acid hybrids” (Eur J Med Chem, 2015).
